Values after ≈ are worked out from the molar mass of the structure shown.
Legend:
[1] = tested on: Human immunodeficiency virus 1; test: Antiviral activity against HIV-1 3B infected in human MT-4 cells assessed as protection against virus induced cytopathic effect after 5 days by MTT assay; assay type: functional, cell-based; conditions: Human immunodeficiency virus 1, 3B, MT4, 120 h
Outline: (§1)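 MT-4 cells, exponentially growing, resuspended at 6 x 10⁵ cells/mL and infected with HIV-1 IIIB or HIV-2 ROD at 100-300 CCID50. Test compounds added as serial 5-fold dilutions in triplicate wells at the start. Untreated infected and mock-infected controls included. Viability read by MTT spectrophotometrically 5 days post-infection. EC50 is the concentration giving 50% protection from virus-induced cytopathic effect.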

[2] = Antiviral activity against HIV-2 ROD infected in human MT-4 cells assessed as protection against virus induced cytopathic effect after 5 days by MTT assay; assay type: functional, cell-based, Human immunodeficiency virus type 2 (ISOLATE ROD); conditions: Human immunodeficiency virus 2, MT4, 120 h; outline: as §1
[3] = Cytotoxicity against human MT4 cells assessed as reduction in cell viability after 5 days by MTT assay; assay type: toxicity, cell-based
Outline: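 Mock-infected MT-4 cells (6 x 10⁵ cells/mL) were run in parallel with the infected series. Serial 5-fold compound dilutions were tested in triplicate wells, with culture medium in place of virus. Viability was measured by MTT at day 5. CC50 is the concentration that reduces viability of mock-infected cells by 50%.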

[4] = Selectivity index, ratio of CC50 for human MT-4 cells to IC50 for HIV-1 3B infected in human MT-4 cells; assay type: functional, MT4
Outline: (§2)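 Selectivity index is CC50 in mock-infected MT-4 cells divided by IC50 against HIV-1 IIIB or HIV-2 ROD. Both values come from parallel 5-day MTT assays in the same plates.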

[5] = Selectivity index, ratio of CC50 for human MT-4 cells to IC50 for HIV-2 ROD infected in human MT-4 cells; assay type: functional, MT4; outline: as §2

Structure (SMILES)	IC50 [1] [µg/mL]	IC50 [2] [µg/mL]	CC50 at 120 h [3] [µg/mL]	Ratio CC50/IC50 [4]	Ratio CC50/IC50 [5]
COc1cccc(-c2cc3oc(=O)cc(C)c3cc2OS(=O)(=O)C(F)(F)F)c1	> 18.9	> 18.9	18.9 (≈ 45.5 µM)	<1	<1
COc1ccc(-c2cc3oc(=O)cc(C)c3cc2-c2ccc(F)cc2)cc1	> 10.9	> 10.9	10.9 (≈ 30.3 µM)	<1	<1
COc1ccc(-c2cc3oc(=O)cc(C)c3cc2-c2cc(C)cc(C)c2)cc1	> 2.08	> 2.08	2.08 (≈ 5.61 µM)	<1	<1
Cc1ccc(-c2cc3oc(=O)cc(C)c3cc2OS(=O)(=O)C(F)(F)F)cc1	> 11	> 11	11 (≈ 27.6 µM)	<1	<1
Cc1cc(C)cc(-c2cc3oc(=O)cc(C)c3cc2-c2cc(C)cc(C)c2)c1	4.57 (≈ 12.4 µM)	> 14.4	14.4 (≈ 39.1 µM)	3	<1
COc1ccc(-c2cc3oc(=O)cc(C)c3cc2-c2cccc(C)c2)cc1	> 7.4	> 7.4	7.4 (≈ 20.8 µM)	<1	<1
CCOc1ccc(-c2cc3oc(=O)cc(C)c3cc2-c2ccc(OCC)cc2)cc1	> 37.3	> 37.3	37.3 (≈ 93.2 µM)	<1	<1
Cc1cc(=O)oc2cc(-c3ccc(Cl)cc3)c(-c3ccc(Cl)cc3)cc12	> 16	> 16	16 (≈ 41.9 µM)	<1	<1
COc1ccc(-c2cc3oc(=O)cc(C)c3cc2-c2ccc(OC)cc2)cc1	> 11	> 11	11 (≈ 29.5 µM)	<1	<1
Cc1cc(=O)oc2cc(-c3ccc(C(F)(F)F)cc3)c(OS(=O)(=O)C(F)(F)F)cc12	> 80.3	> 80.3	80.3 (≈ 178 µM)	<1	<1
Cc1cc(=O)oc2cc(OS(=O)(=O)C(F)(F)F)c(OS(=O)(=O)C(F)(F)F)cc12	> 43.5	> 43.5	43.5 (≈ 95.3 µM)	<1	<1
COc1ccc(-c2cc3oc(=O)cc(C)c3cc2OS(=O)(=O)C(F)(F)F)c(OC)c1OC	> 2.13	> 2.13	2.13 (≈ 4.49 µM)	<1	<1
COc1ccc(-c2cc3oc(=O)cc(C)c3cc2OS(=O)(=O)C(F)(F)F)cc1	> 10.6	> 10.6	≥ 10.6	<1	<1
Cc1cc(C)cc(-c2cc3oc(=O)cc(C)c3cc2OS(=O)(=O)C(F)(F)F)c1	> 33.1	> 33.1	33.1 (≈ 80.3 µM)	<1	<1
CCOc1ccc(-c2cc3oc(=O)cc(C)c3cc2OS(=O)(=O)C(F)(F)F)cc1	> 27.2	> 27.2	≥ 27.2	< 1	<1
Cc1cc(=O)oc2cc(-c3ccc(C(C)(C)C)cc3)c(OS(=O)(=O)C(F)(F)F)cc12	> 10.3	> 10.3	10.3 (≈ 23.3 µM)	<1	<1
Cc1cc(=O)oc2cc(-c3ccccc3)c(-c3ccccc3)cc12	> 13.8	> 13.8	13.8 (≈ 44.1 µM)	<1	<1
COc1ccc(-c2cc3oc(=O)cc(C)c3cc2-c2ccc(Cl)cc2)cc1	> 2.06	> 2.06	2.06 (≈ 5.47 µM)	<1	<1
Cc1cccc(-c2cc3oc(=O)cc(C)c3cc2OS(=O)(=O)C(F)(F)F)c1	13.2 (≈ 33.1 µM)	> 61.3	61.3 (≈ 154 µM)	5	<1
Cc1cc(=O)oc2cc(-c3ccc(F)cc3)c(OS(=O)(=O)C(F)(F)F)cc12	> 10.6	> 10.6	10.6 (≈ 26.4 µM)	<1	<1
Cc1cc(=O)oc2cc(-c3ccc(Cl)cc3)c(OS(=O)(=O)C(F)(F)F)cc12	> 30.6	> 35.6	35.6 (≈ 85.1 µM)	<1	<1
Cc1cc(=O)oc2cc(-c3ccccc3)c(OS(=O)(=O)C(F)(F)F)cc12	> 12.5	> 12.5	12.6 (≈ 32.7 µM)	<1	<1
Cc1ccnc2c1NC(=O)c1cccnc1N2C1CC1 [NEVIRAPINE]	–	> 4	> 4	>80	<1
Cc1cn([C@H]2C[C@H](N=[N+]=[N-])[C@@H](CO)O2)c(=O)[nH]c1=O [ZIDOVUDINE]	–	0.00094 (≈ 0.00352 µM)	> 25	>11363	>26596

Source: ChEMBL document CHEMBL3853346, “Synthesis of arylated coumarins by Suzuki-Miyaura cross-coupling. Reactions and anti-HIV activity” (Bioorg Med Chem, 2016)
